# Results taken from PubChem BioAssay.
# Calls of active or inactive are those of the source. Cut-off read from the data, not from the text of the source, unless noted: active = inhibition above about 30%; inactive = the rest.
# Experiments:
# [1] = Her2 expression decrease, cell viability multiplex – SKBR3 breast tumor cells, AlphaScreen, ATP viability, primary screen (AID 461;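 active = Her2 level under about 52% in both replicate screens, with viability over 70% of control, limit read from the data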;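 for Her2 level: lower value means less Her2 protein in the cells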;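 for viability: percent of carrier control wells set as 100% viability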); conditions: SKBR3 Her2 protein level, 18-24 h, measured here: SKBR3 viability, ATP luminescence, at 10 µM
# [2] = target: Receptor tyrosine-protein kinase erbB-2 (Homo sapiens) (UniProt P04626); experiment: as above; conditions: 18-24 h, at 10 µM, stronger effect = lower value
# Chain of Receptor tyrosine-protein kinase erbB-2 (Homo sapiens) (P04626 whole entry, looked up): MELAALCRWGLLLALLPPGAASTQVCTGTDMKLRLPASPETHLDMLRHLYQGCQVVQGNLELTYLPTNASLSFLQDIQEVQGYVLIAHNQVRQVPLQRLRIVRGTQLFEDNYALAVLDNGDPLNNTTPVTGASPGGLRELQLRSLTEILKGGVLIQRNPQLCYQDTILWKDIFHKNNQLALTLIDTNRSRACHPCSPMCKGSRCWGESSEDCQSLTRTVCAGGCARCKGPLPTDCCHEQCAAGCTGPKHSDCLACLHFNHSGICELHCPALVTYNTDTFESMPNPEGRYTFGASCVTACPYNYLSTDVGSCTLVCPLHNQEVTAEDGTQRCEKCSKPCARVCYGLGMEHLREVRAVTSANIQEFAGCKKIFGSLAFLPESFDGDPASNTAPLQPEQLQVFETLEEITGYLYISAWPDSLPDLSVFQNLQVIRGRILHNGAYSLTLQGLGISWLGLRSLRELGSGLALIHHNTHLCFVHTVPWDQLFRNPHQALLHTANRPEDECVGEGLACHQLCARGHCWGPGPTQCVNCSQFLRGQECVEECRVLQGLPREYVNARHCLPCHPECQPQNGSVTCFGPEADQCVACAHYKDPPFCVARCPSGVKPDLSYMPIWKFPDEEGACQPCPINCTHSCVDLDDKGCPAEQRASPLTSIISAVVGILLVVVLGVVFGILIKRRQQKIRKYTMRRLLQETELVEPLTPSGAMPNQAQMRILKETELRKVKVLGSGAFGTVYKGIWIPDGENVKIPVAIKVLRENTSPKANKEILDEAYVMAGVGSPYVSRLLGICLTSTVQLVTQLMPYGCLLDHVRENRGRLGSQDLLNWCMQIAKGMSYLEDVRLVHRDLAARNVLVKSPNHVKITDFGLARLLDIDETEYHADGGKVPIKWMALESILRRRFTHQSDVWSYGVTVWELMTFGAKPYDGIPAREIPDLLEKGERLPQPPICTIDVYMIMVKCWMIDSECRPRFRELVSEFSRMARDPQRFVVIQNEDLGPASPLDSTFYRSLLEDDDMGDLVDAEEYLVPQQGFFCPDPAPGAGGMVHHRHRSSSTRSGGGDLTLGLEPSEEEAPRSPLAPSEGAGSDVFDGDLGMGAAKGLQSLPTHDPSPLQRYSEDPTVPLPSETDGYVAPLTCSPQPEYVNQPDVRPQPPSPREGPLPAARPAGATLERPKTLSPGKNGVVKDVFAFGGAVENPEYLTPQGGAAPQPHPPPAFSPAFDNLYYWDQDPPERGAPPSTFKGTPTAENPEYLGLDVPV
# [3] = reduced viability of SK-BR-3 breast cancer cells – cell-based, 24 h, human, pilot screen (AID 572;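 active = viability at or below 10% of carrier control in both of two separate runs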;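 note: compound exposure lasted between 18 and 24 h rather than exactly 24 h; 100% = carrier-treated control wells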); conditions: SK-BR-3 viability, CellTiter-Glo luminescence, at 10 µM, stronger effect = lower value
# [4] = HUVEC growth inhibition – cell-based, human, primary screen (AID 575;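 active = viability at or below 30% in both replicate assays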;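 note: 100% = median of untreated cell wells with 0.1% DMSO on each plate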); conditions: HUVEC proliferation, CellTiter-Glo luminescence, 72 h; at 10 µM; stronger effect = lower value
# Outline: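 System: primary human umbilical vein endothelial cells; Quantity: 1250 endothelial cells in each well; Buffer or medium: supplemented EBM, 2% fetal bovine serum; Doses: one dose, 10 µM final, 0.1% DMSO; Incubation: 72 h compound incubation; Technique: ATP-based CellTiter-Glo luminescent read; Evaluation: percent of median DMSO-control luminescence; Controls: vehicle and MePR control wells.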
# [5] = H69AR cell proliferation blockers – human, duplicate replicates, primary screen (AID 580;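 active = viability at or under a set limit in both replicates, limit being median viability minus 3 SD, cut at about 48% in these data, passing the limit was not always enough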;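 note: 100% = mean luminescence of untreated wells and 0% = no signal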); conditions: H69AR lung tumor cells viability, ATP luminescence, 72 h; at 10 µM; stronger effect = lower value
# [6] = MRP1 drug-resistance reversers in H69AR cells – cell-based, doxorubicin co-treatment, pilot screen (AID 601;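 active = viability loss from added drug above about 55%, and viability with drug at most 40%, in both replicates, limit read from the data, passing the limit was not always enough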); conditions: CellTiter-Glo, 72 h, at 10 µM; for differential viability (reversal): stronger effect = higher value
# [7] = yeast transport mutant growth inhibition pilot in 384-well plates, post-Golgi transport modulator project (AID 636; in the data active = inhibition above about 31%); conditions: absorbance 615 nm, about 18 h, stronger effect = higher value
# [8] = growth suppression of yeast trafficking mutant, preliminary HTS, modulators of trafficking downstream of Golgi apparatus project, 1536-format plate, OD 615 nm (AID 637); conditions: yeast transport mutant growth, absorbance 615 nm, 18 h; stronger effect = higher value
# [9] = H69AR cells + 2 uM doxorubicin, measured here: viability with 2 uM doxorubicin, stronger effect = lower value
# [10] = H69AR cells, compound alone cytotoxicity
SMILES,viability [1] [%],Her2 level [2],viability [3],viability [4],viability [5],differential viability (reversal) ([6]; H69AR cells + 2 uM doxorubicin),"viability [6, 9] [%]","viability [6, 10] [%]",inhibition [7],inhibition [8]
COC(=O)N1CC(c2ccccc2)CC1=O (stereo not given),96.5,81.5% (inactive),96.5% (inactive),101% (inactive),100% (inactive),15.1% (inactive),85,100,-9.04% (inactive),-6.51% (inactive)
CN(C(=O)c1ccc2c(=O)n3c(nc2c1)CCCCC3)c1ccccc1,96.5,91% (inactive),96.5% (inactive),97.5% (inactive),102% (inactive),0.655% (inactive),101,102,-7.26% (inactive),2.54% (inactive)
O=C(NCc1ccco1)C(c1ccco1)N(C(=O)Cn1nnc2ccccc21)c1ccc2c(c1)CCC2 (stereo not given),95.5,92.5% (inactive),95.5% (inactive),89.7% (inactive),99.8% (inactive),8.6% (inactive),91.2,99.8,-2.8% (inactive),-5.97% (inactive)
O=C(CN(CCc1ccccc1)C(=O)CNS(=O)(=O)c1ccccc1)NCC1CCCO1 (stereo not given),91,87.5% (inactive),91% (inactive),86.9% (inactive),102% (inactive),5.36% (inactive),96.2,102,-0.81% (inactive),-2.13% (inactive)
CCC(C)(C)NC(=O)C(OC(=O)c1ccco1)c1ccccc1OC (stereo not given),99,93% (inactive),99% (inactive),91.4% (inactive),106% (inactive),18.8% (inactive),87.2,106,-3.65% (inactive),-5% (inactive)
Cc1ccc(C)c(NC(=O)CC(NCCCN2CCOCC2)C(=O)O)c1 (stereo not given),94,93.5% (inactive),94% (inactive),106% (inactive),88.3% (inactive),-8.47% (inactive),96.8,88.3,-0.78% (inactive),9.51% (inactive)
O=C(Nc1cccc2ccccc12)c1cnccn1,82,88.5% (inactive),82% (inactive),92.3% (inactive),95% (inactive),12.5% (inactive),82.5,95,-7.53% (inactive),-1.59% (inactive)
Cc1oc2c(CN3CCOCC3)c(O)ccc2c(=O)c1-c1ccc(Br)cc1,85,114% (inactive),85% (inactive),91.8% (inactive),90.4% (inactive),4.38% (inactive),86,90.4,-0.91% (inactive),-2.67% (inactive)
